Measurements from paper PMC8278208 (Toxicology Reports, 2021).

Legend:
K562 cancer cells = assay: Cell morphological observation by light microscope, K562; type: cell-based, human; details: high concentrations (10 mM shown at 72 h), also at 48 and 96 h
[1] = target: human serum albumin (HSA) (Homo sapiens, UniProt P02768); assay: Fluorescence quenching of HSA by 4-HBA or VA; type: binding; details: for fluorescence quenching mechanism: from temperature dependence of Ksv and Kq; for quenching rate constant Kq ± SE: τ0 5 ns; for enthalpy change ΔH / entropy change ΔS: from Kb at 298 and 310 K
Method in brief: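 HSA (1 μM) in PBS was titrated with test compound to final 0–10,000 μM. Intrinsic fluorescence was recorded at ex 280 nm, em 290–500 nm, slits 5 nm, 1.0 cm cell, at 298 and 310 K and pH 6, 7.4 and 8. Intensity at 342 nm was fitted by Stern–Volmer (τ0 5 ns) for KSV/Kq and by double-log plot for Kb and n. ΔH, ΔS and ΔG were derived from these fits.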

[2] = Cell viability, resazurin assay, K562; type: cell-based, human; details: human, K562 cells (doxorubicin-sensitive leukemia)
Method in brief: (§1)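 Cells seeded at 5×10^4 cells mL⁻¹ and exposed to a range of test compound concentrations for 48, 72 and 96 h. Resazurin solution (0.1 mg mL⁻¹) was then added, followed by a further 4 h incubation. Fluorescence was read at ex 570/em 590 nm. % viability = (F treated/F untreated control) × 100. Three independent experiments, mean ± S.E.; Student's t-test versus untreated control, p<0.05.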

[3] = tested on: doxorubicin-sensitive K562 leukemia cells; assay: Cell viability, resazurin assay, K562; type: cell-based, human; details: for cell viability percentage vs control group: K562, 48, 72, and 96 h
Method in brief: as §1

[4] = Cell viability, resazurin assay, K562/Dox; type: cell-based, human; details: human
Method in brief: as §1

[5] = tested on: doxorubicin-resistant K562/Dox (P-glycoprotein-overexpression) leukemia cells; assay: Cell viability, resazurin assay, K562/Dox; type: cell-based, human; details: K562/Dox, 48, 72, and 96 h
Method in brief: as §1

[6] = 298 and 310 K, pHs 7.4, 6.0 and 8.0
[7] = 0.01, 0.05, 0.1, 0.5, 1, and 5 mM

human serum albumin (HSA), sequence (P02768 25-609): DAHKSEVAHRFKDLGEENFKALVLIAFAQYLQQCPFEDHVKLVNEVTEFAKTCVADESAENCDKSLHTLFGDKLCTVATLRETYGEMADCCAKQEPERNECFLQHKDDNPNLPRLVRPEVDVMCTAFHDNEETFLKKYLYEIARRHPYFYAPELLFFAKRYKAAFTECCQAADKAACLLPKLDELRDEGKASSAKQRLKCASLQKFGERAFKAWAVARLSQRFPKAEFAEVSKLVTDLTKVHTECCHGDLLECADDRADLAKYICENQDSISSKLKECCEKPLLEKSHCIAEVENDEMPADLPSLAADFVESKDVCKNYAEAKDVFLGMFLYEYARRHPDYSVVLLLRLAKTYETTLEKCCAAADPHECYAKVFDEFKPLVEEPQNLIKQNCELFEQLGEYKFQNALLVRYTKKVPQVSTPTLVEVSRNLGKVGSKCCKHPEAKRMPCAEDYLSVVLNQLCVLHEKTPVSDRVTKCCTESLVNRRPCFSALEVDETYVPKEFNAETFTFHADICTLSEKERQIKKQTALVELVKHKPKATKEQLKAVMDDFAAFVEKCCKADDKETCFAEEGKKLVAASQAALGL

With `O=C(O)c1ccc(O)cc1` [4-HBA, 4-Hydroxybenzoic acid] the “morphological changes in treated cells” value (K562 cancer cells) was “rough cells, shrinking cells, irregular shape cells, and membrane blebbing”, the “concentrations at which fluorescence intensity of HSA decreased” value (shortened to “concentrations … of HSA decreased”) [1, 6] was 5–10,000 μM and the “concentrations … of HSA decreased” value ([1]; PBS pH 7.4, 298 K, 1 μM HSA) was 5–10,000 μM. The fluorescence quenching mechanism [1] was “static quenching mechanism”, the “Gibbs binding free energy change ΔG” value ([1]; pH 6.0, 298 K) was -4.178 kcal/mol and the “Stern-Volmer quenching constant KSV ± SE” value ([1]; pH 6.0, 298 K) was 4.4982 ± 2.10 × 10^3 L mole^−1. The “number of binding site n ± SE” value ([1]; pH 6.0, 298 K) was 0.8623 ± 0.05, the “quenching rate constant Kq ± SE” value ([1]; pH 6.0, 298 K) was 0.8996 ± 0.42 × 10^12 L. mole^−1 s^−1 and the “Gibbs binding free energy change ΔG” value ([1]; pH 6.0, 310 K) was -3.769 kcal/mol. The “Stern-Volmer quenching constant KSV ± SE” value ([1]; pH 6.0, 310 K) was 4.2857 ± 0.93 × 10^3 L mole^−1, the “number of binding site n ± SE” value ([1]; pH 6.0, 310 K) was 0.9016 ± 0.06 and the “quenching rate constant Kq ± SE” value ([1]; pH 6.0, 310 K) was 0.8572 ± 0.19 × 10^12 L. mole^−1 s^−1. For the same compound, the “enthalpy change ΔH” value ([1]; pH 6.0) was -14.3 kcal/mol, the “entropy change ΔS” value ([1]; pH 6.0) was −142.12 J. mol^−1 K^−1 and the “Gibbs binding free energy change ΔG” value ([1]; pH 7.4, 298 K) was -2.753 kcal/mol. The “Stern-Volmer quenching constant KSV ± SE” value ([1]; pH 7.4, 298 K) was 3.0657 ± 1.18 × 10^3 L mole^−1, the “number of binding site n ± SE” value ([1]; pH 7.4, 298 K) was 0.6130 ± 0.05 and the “quenching rate constant Kq ± SE” value ([1]; pH 7.4, 298 K) was 0.6131 ± 0.24 × 10^12 L. mole^−1 s^−1. For the same compound, the “Gibbs binding free energy change ΔG” value ([1]; pH 7.4, 310 K) was -2.36 kcal/mol, the “Stern-Volmer quenching constant KSV ± SE” value ([1]; pH 7.4, 310 K) was 2.7164 ± 0.27 × 10^3 L mole^−1 and the “number of binding site n ± SE” value ([1]; pH 7.4, 310 K) was 0.7235 ± 0.05. The “quenching rate constant Kq ± SE” value ([1]; pH 7.4, 310 K) was 0.5433 ± 0.05 × 10^12 L. mole^−1 s^−1, the “enthalpy change ΔH” value ([1]; pH 7.4) was -12.42 kcal/mol and the “entropy change ΔS” value ([1]; pH 7.4) was −135.72 J. mol^−1 K^−1. For the same compound, the “Gibbs binding free energy change ΔG” value ([1]; pH 8.0, 298 K) was -3.623 kcal/mol, the “Stern-Volmer quenching constant KSV ± SE” value ([1]; pH 8.0, 298 K) was 1.8046 ± 0.51 × 10^3 L mole^−1 and the “number of binding site n ± SE” value ([1]; pH 8.0, 298 K) was 0.8005 ± 0.11. The “quenching rate constant Kq ± SE” value ([1]; pH 8.0, 298 K) was 0.3609 ± 0.10 × 10^12 L. mole^−1 s^−1, the “Gibbs binding free energy change ΔG” value ([1]; pH 8.0, 310 K) was -3.382 kcal/mol and the “Stern-Volmer quenching constant KSV ± SE” value ([1]; pH 8.0, 310 K) was 1.4572 ± 0.25 × 10^3 L mole^−1. The “number of binding site n ± SE” value ([1]; pH 8.0, 310 K) was 1.0784 ± 0.29, the “quenching rate constant Kq ± SE” value ([1]; pH 8.0, 310 K) was 0.2914 ± 0.05 × 10^12 L. mole^−1 s^−1 and the “enthalpy change ΔH” value ([1]; pH 8.0) was -9.661 kcal/mol. For the same compound, the “entropy change ΔS” value ([1]; pH 8.0) was −84.76 J. mol^−1 K^−1, the viability at 72 h, 10 mM [2] was 90.3 ± 0.96% and the viability at 96 h, 10 mM [2] was 87.6 ± 1.01%. For the same compound, the cell viability percentage ([3]; K562, 10 mM, 48 h) was “did not significantly change”, the “cell viability percentage vs control group” value [3, 7] was “did not significantly change” and the viability at 48 h, 10 mM [4] was 75.4 ± 8.61%. The viability at 72 h, 10 mM [4] was 70.4 ± 5.21%, the viability at 96 h, 10 mM [4] was 66.3 ± 7.67% and the “cell viability percentage vs control group” value [5, 7] was “did not significantly change”.
For `COc1cc(C(=O)O)ccc1O` [VA, 4-hydroxy-3-methoxybenzoic acid], the “morphological changes in treated cells” value (K562 cancer cells) was “rough cells, shrinking cells, irregular shape cells, and membrane blebbing”, the “concentrations … of HSA decreased” value [1, 6] was 2,000 to 10,000 μM and the “concentrations … of HSA decreased” value ([1]; PBS pH 7.4, 298 K, 1 μM HSA) was 2,000 to 10,000 μM. The fluorescence quenching mechanism [1] was “dynamic quenching mechanism”, the “Gibbs binding free energy change ΔG” value ([1]; pH 6.0, 298 K) was -3.411 kcal/mol and the “Stern-Volmer quenching constant KSV ± SE” value ([1]; pH 6.0, 298 K) was 1.2621 ± 0.19 × 10^3 L mole^−1. For the same compound, the “number of binding site n ± SE” value ([1]; pH 6.0, 298 K) was 0.7071 ± 0.08, the “quenching rate constant Kq ± SE” value ([1]; pH 6.0, 298 K) was 0.2524 ± 0.04 × 10^12 L. mole^−1 s^−1 and the “Gibbs binding free energy change ΔG” value ([1]; pH 6.0, 310 K) was -3.109 kcal/mol. The “Stern-Volmer quenching constant KSV ± SE” value ([1]; pH 6.0, 310 K) was 1.4092 ± 0.09 × 10^3 L mole^−1, the “number of binding site n ± SE” value ([1]; pH 6.0, 310 K) was 0.6174 ± 0.08 and the “quenching rate constant Kq ± SE” value ([1]; pH 6.0, 310 K) was 0.2818 ± 0.02 × 10^12 L. mole^−1 s^−1. The “enthalpy change ΔH” value ([1]; pH 6.0) was -10.9 kcal/mol, the “entropy change ΔS” value ([1]; pH 6.0) was −105.08 J. mol^−1 K^−1 and the “Gibbs binding free energy change ΔG” value ([1]; pH 7.4, 298 K) was -2.737 kcal/mol. The “Stern-Volmer quenching constant KSV ± SE” value ([1]; pH 7.4, 298 K) was 0.7564 ± 0.03 × 10^3 L mole^−1, the “number of binding site n ± SE” value ([1]; pH 7.4, 298 K) was 0.5786 ± 0.03 and the “quenching rate constant Kq ± SE” value ([1]; pH 7.4, 298 K) was 0.1513 ± 0.01 × 10^12 L. mole^−1 s^−1. The “Gibbs binding free energy change ΔG” value ([1]; pH 7.4, 310 K) was -2.35 kcal/mol, the “Stern-Volmer quenching constant KSV ± SE” value ([1]; pH 7.4, 310 K) was 0.8312 ± 0.09 × 10^3 L mole^−1 and the “number of binding site n ± SE” value ([1]; pH 7.4, 310 K) was 0.3816 ± 0.09. For the same compound, the “quenching rate constant Kq ± SE” value ([1]; pH 7.4, 310 K) was 0.1662 ± 0.02 × 10^12 L. mole^−1 s^−1, the “enthalpy change ΔH” value ([1]; pH 7.4) was -12.45 kcal/mol and the “entropy change ΔS” value ([1]; pH 7.4) was −136.42 J. mol^−1 K^−1. The “Gibbs binding free energy change ΔG” value ([1]; pH 8.0, 298 K) was -3.069 kcal/mol, the “Stern-Volmer quenching constant KSV ± SE” value ([1]; pH 8.0, 298 K) was 0.7592 ± 0.06 × 10^3 L mole^−1 and the “number of binding site n ± SE” value ([1]; pH 8.0, 298 K) was 0.6340 ± 0.04. For the same compound, the “quenching rate constant Kq ± SE” value ([1]; pH 8.0, 298 K) was 0.1518 ± 0.01 × 10^12 L. mole^−1 s^−1, the “Gibbs binding free energy change ΔG” value ([1]; pH 8.0, 310 K) was -2.99 kcal/mol and the “Stern-Volmer quenching constant KSV ± SE” value ([1]; pH 8.0, 310 K) was 1.0384 ± 0.07 × 10^3 L mole^−1. For the same compound, the “number of binding site n ± SE” value ([1]; pH 8.0, 310 K) was 0.5257 ± 0.08, the “quenching rate constant Kq ± SE” value ([1]; pH 8.0, 310 K) was 0.2077 ± 0.01 × 10^12 L. mole^−1 s^−1 and the “enthalpy change ΔH” value ([1]; pH 8.0) was -5.062 kcal/mol. For the same compound, the “entropy change ΔS” value ([1]; pH 8.0) was −27.97 J. mol^−1 K^−1, the viability at 48 h, 5 mM [2] was 79.8 ± 3.98% and the viability at 48 h, 10 mM [2] was 70.6 ± 2.93%. The viability at 72 h, 5 mM [2] was 81.3 ± 6.51%, the viability at 72 h, 10 mM [2] was 58 ± 5.46% and the viability at 96 h, 5 mM [2] was 82.9 ± 5.89%. The viability at 96 h, 10 mM [2] was 56.7 ± 18.2%, the “cell viability percentage vs control group” value ([3]; 0.01, 0.05, 0.1, 0.5, and 1 mM) was “did not significantly change” and the viability at 48 h, 5 mM [4] was 75.3 ± 6.23%. The viability at 48 h, 10 mM [4] was 53.5 ± 10.7%, the viability at 72 h, 5 mM [4] was 70.7 ± 11.1% and the viability at 72 h, 10 mM [4] was 41 ± 5.78%. For the same compound, the viability at 96 h, 5 mM [4] was 65.5 ± 2.36%, the viability at 96 h, 10 mM [4] was 35.9 ± 3.61% and the “cell viability percentage vs control group” value ([5]; 0.01, 0.05, 0.1, 0.5, and 1 mM) was “did not significantly change”.
